Most compounds without a hit are left out; they make up all but 2.1% or so of the library.
FAS TE block: blocks the thioesterase domain of human fatty acid synthase. P49327. recombinant FAS-TE, OMFH fluorogenic substrate, fluorescence endpoint. inhibition, % at 15 µM. 360,000 compounds, 0.67% hits;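 active means compounds whose normalised, plate-corrected inhibition of enzyme fluorescence in the single-dose primary screen is 50% or more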;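 further: 0% = DMSO with enzyme and 100% = substrate without enzyme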
Runt-SMMHC FRET: inhibitors of human RUNX1 Runt domain binding to CBFb-SMMHC | Q01196+Q13951 | Cerulean-Runt/Venus-CBFb-SMMHC FRET ratio 530/480, 1 h | inhibition, % at 20 µM | 220,000 compounds, 0.74% hits;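 active means mean inhibition across duplicate retests at 20 µM reaching about 50%, limit read from the data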;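 further: 0% = DMSO wells and 100% = wells with excess untagged CBFb-SMMHC; inhibitors lower the FRET ratio by blocking Runt binding to CBFb-SMMHC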
Runt-CBFb FRET: blocks binding of human RUNX1 Runt domain to CBFb. 220,000 compounds, 0.46% hits. AID 1496. inhibition, % at 20 µM. Cerulean-Runt/Venus-CBFb FRET ratio 530/480, 1 h;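 active means inhibition over about 50% at 20 µM in the single-dose screen, limit read from the data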;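 further: 0% = DMSO wells and 100% = excess unlabeled CBFb competitor control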
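Buffer or medium: Tris pH 7.5 buffer with BSA. Assay system: Cerulean-labeled Runt domain protein. Amount: each fluorescent fusion protein 100 nM. Read-out basis: loss of energy transfer signal. Incubation: 1 h compound exposure, room temperature. Probe or stimulus: Venus-CBFb binding partner, 100 nM. Detection: FRET, excitation 422 nm, emission at 530 and 480 nm.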
Calpain2 inh: blocks pig calpain II enzyme activity. AID 1236. inhibition, % at 16 µM. 220,000 compounds, 0.37% hits. purified calpain II, fluorogenic peptide substrate, 30 min;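 active means inhibition above about 50%, limit read from the data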
RanGTP-Imp inh: disruptors of Ran-importin-beta complex formation – biochemical, FRET, CFP-Ran, YFP-importin-beta, homogeneous, primary screen; cell-free CFP-Ran/YFP-importin-beta FRET ratio; inhibition, % (test concentration not listed); 300,000 compounds, 1.1% hits;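 active means more than half of the replicate wells show a fall in the fluorescence ratio signal beyond about 16%, limit read from the data, passing the limit was not always enough; inconclusive means exactly half of the replicate wells pass the set limit; inactive means fewer than half of replicates pass the limit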;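 further: 0% = DMSO wells and 100% = Ran loaded with GDP instead of GTP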
YIC FRET counter: counter-screen: alters YIC FRET probe signal | shares compounds with RanGTP-Imp inh | Purified YIC probe, intramolecular FRET ratio YFP/CFP | 1,000 compounds, 40% hits | IC50, µM;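 active means fitted half-maximal inhibitory concentration no more than tenfold above the top dose tested; inconclusive means flat fit with 30 to 70% activity, or poor fit; inactive means half-maximal concentration beyond tenfold above the top dose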
* hit, by the source's call; i = inactive; ? = inconclusive; . = not tested or not shown.

SMILES	FAS TE block	Runt-SMMHC FRET	Runt-CBFb FRET	Calpain2 inh	RanGTP-Imp inh	YIC FRET counter
CCOc1ccccc1NC1=CC(=O)CC(c2ccccc2)C1 (stereo unspecified)	-6.2	-8.4	-2.4	-0.9	24.4*	>50
CCOC(=O)C1CCN(c2cc(=O)n(C3CCCCC3)c(=O)[nH]2)CC1	-1.7	3.1	-1.5	-12.2	51.1*	>50
O=C(O)Cc1ccc(NC(=O)c2ccc(NC(=O)C3CC3)cc2)cc1	-2.4	.	.	.	2.4	.
O=C(CC1c2cc(F)ccc2C=C(c2ccsc2)N1c1ccc(C#CCCO)cc1)c1ccco1 (stereo unspecified)	18.9	.	.	.	.	.
O=C(Oc1c(CN2CCOCC2)cc(Cl)c2cccnc12)c1ccccc1	8.4	4.5	.	13.2	15.5*	>50
COc1ccc(OC(=O)C2CC(=O)N(c3ccc(C)cc3)C2)cc1 (stereo unspecified)	-2.1	5.4	-1.7	-3.8	21.6*	>50
CSc1ncccc1C(=O)OCC(=O)c1cc2ccccc2o1	33.9	0.0	-4.0	15.3	19.4*	>50
Cc1ccc(Cl)cc1-n1c(=O)cc(N2CC(C)OC(C)C2)[nH]c1=O (stereo unspecified)	-5.7	-5.7	0.3	18.2	56.2*	>50
Cc1cc(-c2nc(C)c(C(=O)NN)s2)no1	-5.3	0.4	-0.7	18.6	-1.9	.
CN(C)C=NC(=O)c1cc(C(=O)c2ccc(C(C)(C)C)cc2)c[nH]1	6.8	1.5	0.4	28.0	27.3*	>50
COCCCn1c(=N)c(C(=O)NCc2ccc3c(c2)OCO3)cc2c(=O)n3ccccc3nc21	-3.5	172.3*	79.0*	-70.4	36.0*	24.9*
Cc1ccc(-n2c(=O)c(C#N)cc3c(=O)n4ccccc4nc32)cc1	18.0	59.6*	18.8	-469.2	44.5*	0.72*
O=C1C2C3C=CC(C3)C2C(=O)N1c1ccc(Cc2ccncc2)cc1 (stereo unspecified)	-9.5	-4.7	-1.5	12.7	-2.0	.
CCCCn1c(N)c(N(CCOC)C(=O)C2CCN(C(=O)c3ccc(F)cc3)CC2)c(=O)[nH]c1=O	-3.6	.	.	.	1.0	.
CC1(C)CC(=O)C=C(NNC(=O)C2CCCCC2)C1	-2.0	-0.7	-4.2	-18.9	19.4*	>50
O=C(NCc1ccccc1C(F)(F)F)C1CC(c2ccc(C(F)(F)F)cc2)=NO1 (stereo unspecified)	25.1	-4.3	-0.7	25.2	17.1*	>50
COc1cc(-c2cc(-c3ccc(O)cc3)nc(N)c2C#N)ccc1O	-0.4	.	.	-19.6	-2.7	.
Cc1nn(C(C)C(=O)NCc2ccco2)c(=O)c2nn(-c3ccccc3)c(C)c12 (stereo unspecified)	-3.5	.	.	.	2.8	.
Cc1noc(C)c1CSCC(=O)Nc1ccccc1N1CCCCC1	11.5	.	.	.	6.4	.
CC1=C(C(=O)OCC2CCCO2)C(c2ccccc2OC(C)C)C2=C(CC(c3ccco3)CC2=O)N1 (stereo unspecified)	4.8	102.7*	42.9	i	27.6*	6.92*
Cc1cccc(Nc2ccc(S(=O)(=O)N3CCOCC3)cc2[N+](=O)[O-])c1	24.8	.	.	.	.	.
O=C1[C@H]2[C@@H](c3ccc(F)cc3)N3C(=O)N(c4cccc(F)c4)C(=O)[C@@]3(Cc3ccccc3)[C@H]2C(=O)N1C1CCCCC1	45.5	.	.	.	0.3	.
Cn1c(SCc2cccc([N+](=O)[O-])c2)nc2c(c1=O)SCC2	49.9	-0.6	-0.1	9.9	16.0*	>50
C[C@@]12C(=O)N(c3cccc(Cl)c3)C(=O)N1[C@@H]1c3ccccc3OC[C@@H]1[C@H]2c1ccccc1	20.4	.	.	.	.	.
CC(C)NC(=O)Nc1ccc2c(c1)C(=O)N([C@H](C)CO)C[C@H](C)[C@@H](CN(C)S(=O)(=O)c1cn(C)cn1)O2	-6.6	.	.	.	.	.
SMILES	FAS TE block	Runt-SMMHC FRET	Runt-CBFb FRET	Calpain2 inh	RanGTP-Imp inh	YIC FRET counter
COC(=O)c1cccnc1NC(=S)NNC(=O)c1ccccc1	-10.7	-0.1	2.8	8.1	26.8*	>50
Cc1[nH]nc2c1C(c1ccoc1)C(C#N)=C(N)O2 (stereo unspecified)	-7.7	.	.	26.4	20.9*	>50
COc1ccc(NC(=O)CN(C)C(=O)c2ccc3c(c2)OCCO3)cc1	-9.5	.	.	.	-1.3	.
Cc1cc(CNC(=O)COc2ccc(F)cc2)c2ccccc2n1	-3.7	-1.3	0.5	-23.9	17.5*	>50
Cc1cccn2c(=O)c3cc(C(=O)O)n(C)c3nc12	-8.7	28.5	11.8	-490.8	-1.1	.
O=C(Cc1ccccc1)NNc1c2ccccc2nc2ccccc12	0.2	19.8	17.1	11.1	34.2*	>50
COc1ccc2c(COC(=O)c3ccc(C)c(S(=O)(=O)N4CCOCC4)c3)cc(=O)oc2c1	35.5	.	.	.	.	.
NC(=O)C1CCN(CC(=O)Nc2ccc(S(=O)(=O)N3CCOCC3)cc2)CC1	-4.6	.	.	.	0.4	.
Nc1ccc2c(c1)Cc1cc([N+](=O)[O-])ccc1-2	-14.5	-56.7	-20.4	-15.9	-15.7	.
COc1ccc(Cl)cc1S(=O)(=O)Nc1noc2ccccc12	-1.3	.	.	.	15.7*	>50
O=C(C(=O)N1CCN(c2ccc([N+](=O)[O-])cc2)CC1)c1cn(CC(=O)N2CCOCC2)c2ccccc12	7.6	.	.	.	.	.
CC1(C)CC(=O)C/C(=N\NC(=O)C2CC23CCC3)C1 (stereo unspecified)	-2.4	0.6	2.0	-31.0	18.2*	>50
Nc1nonc1-n1nnc(C(=O)N/N=C/c2ccccc2)c1CSc1ccc(Cl)cc1	-2.8	-4.5	1.1	6.7	17.3*	>50
Cc1cc(C)c2nc(N3CCOCC3)c(C#N)cc2c1	-1.0	.	.	.	24.0*	18.7*
COc1cc(C(=O)NCCNc2nc3cc(C)ccc3cc2C#N)cc(OC)c1OC	2.2	.	.	.	17.4*	29.5*
Cc1ccc(NC(=O)CNC(=O)c2cccc(C)c2)nc1	-8.7	.	.	.	1.0	.
O=C(Cn1cnc2ccccc2c1=O)Nc1ccc2c(c1)OCO2	-12.7	-3.2	-1.6	18.1	-2.2	.
O=C(Oc1ccccc1C(=O)N1CCOCC1)c1ccccc1	-5.0	-0.4	0.3	-12.8	0.5	.
CSCCC(NS(=O)(=O)c1ccc(C)cc1)C(=O)N1CC=C(c2ccccc2)CC1 (stereo unspecified)	-4.1	.	.	.	-2.8	.
CCc1c(C)c2cc(Cl)c(O)c(CN(CC)CC)c2oc1=O	-0.9	65.3*	95.3*	i	25.9*	26.5*
COc1ccc(CNC(=O)C2CC(=O)N(C3CCCCC3)C2)cc1 (stereo unspecified)	-5.1	.	.	.	21.1*	>50
CCOc1ccc(CCNC(=O)COC(=O)COc2ccc(Br)cc2)cc1OCC	-4.2	.	.	.	-3.4	.
COc1ccc(N2C(=O)CC(C#N)=C2N)cc1	-4.3	-6.9	-4.0	18.2	17.8*	>50
O=C(Nc1cnc2ccccc2c1)c1cccc(-n2cnnn2)c1	7.9	-9.1	1.7	6.0	18.7*	>50
CC(=O)OCC[C@H](NS(=O)(=O)OCC(Cl)(Cl)Cl)c1ccccc1	1.7	.	.	.	2.0	.
COc1ccc2c(c1)[C@H]1[C@H](CO2)[C@H](c2ccccc2)[C@]2(C)C(=O)Nc3cc(C)ccc3C(=O)N12	36.4	.	.	.	.	.
COc1ccc(-n2c(N)c(C(=O)NCc3ccco3)c3nc4ccccc4nc32)c(OC)c1	2.6	95.3*	40.0	i	32.6*	19.4*
